ChEMBL document CHEMBL1123586, “3-[(2-ethoxyphenoxy)methyl]piperidine derivatives. Synthesis and antidepressant activity” (J Med Chem, 1987)

Key:
Mus musculus [1] = test: Antidepressant activity was assessed from the ability to antagonize reserpine-induced palpebral ptosis on peroral administration in mice.;Value ranges from (0.9-3.1).; type: functional
Sus scrofa [2] = species on record: Sus scrofa; test: Tested for in vitro reuptake inhibition of [3H]-5-hydroxy tryptamine in pig frontal synaptosomes.; type: functional; conditions: Brain
How it was run: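 Synaptosomes from frontal cortex of slaughterhouse pig brain take up [3H]-5-HT (4 nM) with the compound present. Nonspecific uptake is defined with chlorimipramine and also by incubating at 0–4 °C without drug. IC50 for specific uptake by log-probit analysis, four concentrations, each in triplicate.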

Sus scrofa [3] = species on record: Sus scrofa; test: Tested for in vitro reuptake inhibition of [3H]norepinephrine in pig occipital synaptosomes.; type: functional; conditions: Brain
How it was run: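 [3H]NE (15 nM) uptake into occipital cortex synaptosomes from slaughterhouse pig brain, measured with the compound present. Nonspecific transport is defined with desipramine and also by incubation at 0–4 °C without drug. IC50 for specific uptake from log-probit analysis, four concentrations, each in triplicate.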

Mus musculus [4] = test: Compound dose that causes lethality (acute toxicity) was determined by administering perorally in mice.; type: organism-based; conditions: in vivo, po
Sus scrofa [5] = species on record: Sus scrofa; test: Tested for in vitro reuptake inhibition of [3H]dopamine in pig striatal synaptosomes.; type: functional; conditions: Brain
How it was run: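 Pig corpus striatum synaptosomes (slaughterhouse brains) take up [3H]DA (2 nM) with the compound present. Nonspecific transport is defined with benztropine and also by incubation at 0–4 °C without drug. IC50 for specific uptake by log-probit analysis over four concentrations, each in triplicate.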

Mus musculus [6] = test: Amphetamine antagonistic activity on peroral administration in mice.;value ranges from (5.1-5.9); type: functional
Mus musculus [7] = test: Pentylenetetrazole antagonistic activity on peroral administration in mice; inactive at this dose.; type: functional
Mus musculus [8] = test: Antidepressant activity was assessed from the ability to antagonize reserpine-induced hypothermia on peroral administration in mice;value ranges from (13.5-19.1); type: functional
Mus musculus [9] = test: Antidepressant activity was assessed from the ability to antagonize reserpine-induced hypothermia on peroral administration in mice;inactive at this dose..; type: functional
Mus musculus [10] = test: Amphetamine antagonistic activity on peroral administration in mice; inactive at this dose.; type: functional
Mus musculus [11] = test: Pentylenetetrazole antagonistic activity on peroral administration in mice; inactive at this dose..; type: functional
Mus musculus [12] = test: Antidepressant activity was assessed from the ability to antagonize reserpine-induced palpebral ptosis on peroral administration in; inactive at this dose.; type: functional
Mus musculus [13] = test: Antidepressant activity was assessed from the ability to antagonize reserpine-induced palpebral ptosis on peroral administration in mice;value ranges from (2.7-5.4.); type: functional
Mus musculus [14] = test: Amphetamine antagonistic activity on peroral administration in mice; value ranges from (7.4-19.7.); type: functional
Mus musculus [15] = test: Antidepressant activity was assessed from the ability to antagonize reserpine-induced hypothermia on peroral administration in mice;value ranges from (11.1-31.); type: functional
Mus musculus [16] = test: Antidepressant activity was assessed from the ability to antagonize reserpine-induced palpebral ptosis on peroral administration in mice; Value ranges from (1.3-3.4).; type: functional
Mus musculus [17] = test: Pentylenetetrazole antagonistic activity on peroral administration in mice; Value ranges from (24.5-41.4); type: functional
Mus musculus [18] = test: Amphetamine antagonistic activity on peroral administration in mice; Value ranges from (29.4-65.9); type: functional

| SMILES | ED (Mus musculus [1]) [mg/kg] | IC50 (Sus scrofa [2]) [µM] | IC50 (Sus scrofa [3]) [µM] | LD (Mus musculus [4]) [mg/kg] | IC50 (Sus scrofa [5]) [µM] | ED (Mus musculus [6]) [mg/kg] | ED (Mus musculus [7]) [mg/kg] | ED (Mus musculus [8]) [mg/kg] | ED (Mus musculus [9]) [mg/kg] | ED (Mus musculus [10]) [mg/kg] | ED (Mus musculus [11]) [mg/kg] | ED (Mus musculus [12]) [mg/kg] | ED (Mus musculus [13]) [mg/kg] | ED (Mus musculus [14]) [mg/kg] | ED (Mus musculus [15]) [mg/kg] | ED (Mus musculus [16]) [mg/kg] | ED (Mus musculus [17]) [mg/kg] | ED (Mus musculus [18]) [mg/kg] |
| --- | --- | --- | --- | --- | --- | --- | --- | --- | --- | --- | --- | --- | --- | --- | --- | --- | --- | --- |
| CCOc1ccccc1OCC1(O)CCCNC1 (stereo not given) | 1.5 | 65 | 0.66 | 150 | 20 | 5.5 | > 50 | 15.2 |  |  |  |  |  |  |  |  |  |  |
| CCOc1ccccc1OCC1(OC)CCCNC1 (stereo not given) |  | 110 | 1.3 | 200 | 68 |  |  |  | > 25 | > 50 | > 50 | > 25 |  |  |  |  |  |  |
| CCOc1ccccc1OCC1CCCNC1 (stereo not given) |  | 95 | 0.97 | 300 | 62 |  | > 50 |  |  |  |  |  | 3.7 | 9.4 | 17 |  |  |  |
| CNCCCN1c2ccccc2CCc2ccccc21 [DESIPRAMINE] |  | 0.42 | 0.0032 | 300 | 6.1 |  |  |  |  |  |  |  |  |  |  | 1.8 | 33.1 | 40.3 |
| CCOc1ccccc1OCC1CNCCO1 (stereo not given) [VILOXAZINE] |  | 20 | 0.22 | 600 | 38 |  |  |  |  |  |  |  |  |  |  |  |  |  |
